Key:
[1] = Drug uptake in rhesus monkey skull at 3.91+/-0.46 mCi, iv at 180 mins by PET imaging; format: ADME, organism-based, Macaca mulatta; details: in vivo, 3 h
[2] = tested on: Striatum; assay: Drug uptake in rhesus monkey striatum at 3.91+/-0.46 mCi, iv at 180 mins by PET imaging; format: ADME, organism-based, Macaca mulatta; details: in vivo, 3 h
How it was run: (§1)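 Male rhesus monkeys (7.3 ± 0.8 kg; n = 4 baseline), ketamine 10 mg/kg i.m. then 1.5% isoflurane in O2. […] [18F]ligand given i.v. Focus 220 microPET, 180 min (one scan 120 min), 45 frames 30 s–5 min, scatter/attenuation corrected, decay-corrected; template-normalized regions; uptake as SUV.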

[3] = tested on: Plasma; assay: Drug metabolism in rhesus monkey plasma assessed as radiometabolite formation at 3.87 mCi, iv administered 30 mins post-ciproxifan treatment by radio-HPLC; format: ADME, organism-based, Macaca mulatta; details: in vivo, 0.5 h
[4] = tested on: Brain; assay: Drug metabolism in rhesus monkey brain assessed as radiodefluorination at 3.91 mCi, iv by PET; details: in vivo
[5] = tested on: Brain; assay: Drug uptake in FVB mouse whole brain at 73+/-29 uCi, iv administered 30 mins post-(R)-(4-fluorophenyl)(2-(2-(2-methylpyrrolidin-1-yl)ethyl)benzofuran-5-yl)methanone treatment measured at 90 mins by PET imaging; format: ADME, organism-based; details: in vivo, 1.5 h
How it was run: (§2)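 Dynamic microPET ran 120 min with frames of 20 s to 20 min, without attenuation or scatter correction. Decay-corrected whole-brain curves expressed as SUV = (%ID/cm3) × (g body weight).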

[6] = Drug uptake in rhesus monkey frontal cortex at 3.91+/-0.46 mCi, iv administered 30 mins post-ciproxifan treatment measured at 180 mins by PET imaging; format: ADME, organism-based, Macaca mulatta; details: in vivo, 3 h; how it was run: as §1
[7] = tested on: Striatum; assay: Drug uptake in rhesus monkey striatum at 3.91+/-0.46 mCi, iv administered 30 mins post-(R)-(4-fluorophenyl)(2-(2-(2-methylpyrrolidin-1-yl)ethyl)benzofuran-5-yl)methanone treatment measured up to 180 mins by PET imaging; format: ADME, organism-based, Macaca mulatta; details: in vivo; how it was run: as §1
[8] = tested on: Hippocampus; assay: Drug uptake in rhesus monkey hippocampus at 3.91+/-0.46 mCi, iv at 180 mins by PET imaging; format: ADME, organism-based, Macaca mulatta; details: in vivo, 3 h; how it was run: as §1
[9] = Drug uptake in rhesus monkey frontal cortex at 3.91+/-0.46 mCi, iv at 180 mins by PET imaging; format: ADME, organism-based, Macaca mulatta; details: in vivo, 3 h; how it was run: as §1
[10] = tested on: Plasma; assay: Drug metabolism in rhesus monkey plasma assessed as decrease in unchanged compound at 3.87 mCi, iv administered 30 mins post-(R)-(4-fluorophenyl)(2-(2-(2-methylpyrrolidin-1-yl)ethyl)benzofuran-5-yl)methanone treatment by radio-HPLC; format: ADME, organism-based, Macaca mulatta; details: in vivo, 0.5 h
[11] = Drug uptake in rhesus monkey thalamus at 3.91+/-0.46 mCi, iv administered 30 mins post-(R)-(4-fluorophenyl)(2-(2-(2-methylpyrrolidin-1-yl)ethyl)benzofuran-5-yl)methanone treatment measured up to 180 mins by PET imaging; format: ADME, organism-based, Macaca mulatta; details: in vivo; how it was run: as §1
[12] = tested on: Hippocampus; assay: Drug uptake in rhesus monkey hippocampus at 3.91+/-0.46 mCi, iv administered 30 mins post-(R)-(4-fluorophenyl)(2-(2-(2-methylpyrrolidin-1-yl)ethyl)benzofuran-5-yl)methanone treatment measured up to 180 mins by PET imaging; format: ADME, organism-based, Macaca mulatta; details: in vivo; how it was run: as §1
[13] = Metabolic stability in monkey plasma assessed as compound remaining after 2.5 hrs by radio-HPLC; format: ADME, cell-free, Macaca mulatta; details: rhesus monkey, read-out: Stability
How it was run: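 Radioligand incubated in monkey plasma in vitro at room temperature for 2.5 h; percent unchanged by reverse-phase radio-HPLC (C18 radial compression, MeOH:H2O:Et3N 85:15:0.1, 2.0 mL/min); n = 6.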

[14] = tested on: Brain; assay: Drug uptake in FVB mouse whole brain at 73+/-29 uCi, iv administered 30 mins post-(R)-(2-(2-(2-methylpyrrolidin-1-yl)ethyl)benzofuran-5-yl)(4-nitrophenyl)methanone treatment measured at 90 mins by PET imaging; format: ADME, organism-based; details: in vivo, 1.5 h; how it was run: as §2
[15] = tested on: Plasma; assay: Drug metabolism in rhesus monkey plasma assessed as decrease in unchanged compound at 3.87 mCi, iv administered 30 mins post-ciproxifan treatment by radio-HPLC; format: ADME, organism-based, Macaca mulatta; details: in vivo, 0.5 h
[16] = Drug uptake in rhesus monkey cerebellum at 3.91+/-0.46 mCi, iv administered 30 mins post-ciproxifan treatment measured at 180 mins by PET imaging; format: ADME, organism-based, Macaca mulatta; details: in vivo, 3 h
[17] = Drug uptake in rhesus monkey thalamus at 3.91+/-0.46 mCi, iv by PET imaging; format: ADME, organism-based, Macaca mulatta; details: in vivo; how it was run: as §1
[18] = tested on: Hippocampus; assay: Drug uptake in rhesus monkey hippocampus at 3.91+/-0.46 mCi, iv by PET imaging; format: ADME, organism-based, Macaca mulatta; details: in vivo; how it was run: as §1
[19] = Drug uptake in rhesus monkey skull at 3.91+/-0.46 mCi, iv administered 30 mins post-(R)-(4-fluorophenyl)(2-(2-(2-methylpyrrolidin-1-yl)ethyl)benzofuran-5-yl)methanone treatment measured up to 180 mins by PET imaging; format: ADME, organism-based, Macaca mulatta; details: in vivo
[20] = Unbound fraction in rhesus monkey plasma at 3.91+/-0.46 mCi, iv by ultrafiltration; format: ADME, organism-based, Macaca mulatta
How it was run: (§3)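 Arterial plasma from monkeys scanned at baseline or 30 min after unlabeled ligand (1.0 mg/kg i.v.) pretreatment; free fraction of [18F]ligand measured by ultrafiltration, each plasma sample in triplicate.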

[21] = Drug uptake in rhesus monkey thalamus at 3.91+/-0.46 mCi, iv administered 30 mins post-ciproxifan treatment measured at 180 mins by PET imaging; format: ADME, organism-based, Macaca mulatta; details: in vivo, 3 h; how it was run: as §1
[22] = Unbound fraction in rhesus monkey plasma at 3.91+/-0.46 mCi, iv administered 30 mins post-(R)-(4-fluorophenyl)(2-(2-(2-methylpyrrolidin-1-yl)ethyl)benzofuran-5-yl)methanone treatment by ultrafiltration; format: ADME, organism-based, Macaca mulatta; how it was run: as §3
[23] = tested on: Brain; assay: Drug uptake in FVB mouse whole brain at 73+/-29 uCi, iv at 90 mins by PET imaging; format: ADME, organism-based; details: in vivo, 1.5 h; how it was run: as §2
[24] = Drug uptake in rhesus monkey cerebellum at 3.91+/-0.46 mCi, iv administered 30 mins post-(R)-(4-fluorophenyl)(2-(2-(2-methylpyrrolidin-1-yl)ethyl)benzofuran-5-yl)methanone treatment measured up to 180 mins by PET imaging; format: ADME, organism-based, Macaca mulatta; details: in vivo
[25] = tested on: Brain; assay: Drug uptake in FVB mouse whole brain at 73+/-29 uCi, iv administered 30 mins post-ciproxifan treatment measured at 4.5 mins by PET imaging; format: ADME, organism-based; details: in vivo, 0.075 h; how it was run: as §2
[26] = Metabolic stability in monkey whole blood assessed as compound remaining after 2.5 hrs by radio-HPLC; format: ADME, tissue-based, Macaca mulatta; details: rhesus monkey, read-out: Stability
How it was run: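 [18F]Radioligand was incubated in monkey whole blood at room temperature for 2.5 h in vitro, n = 6. Unchanged fraction was measured by radio-HPLC on reverse-phase C18 in a radial compression module, eluted at 2.0 mL/min with MeOH:H2O:Et3N (85:15:0.1).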

[27] = tested on: Plasma; assay: Drug metabolism in rhesus monkey plasma assessed as radiometabolite formation at 3.87 mCi, iv by radio-HPLC; format: ADME, organism-based, Macaca mulatta; details: in vivo
[28] = tested on: Plasma; assay: Drug metabolism in rhesus monkey plasma assessed as radiometabolite formation at 3.87 mCi, iv administered 30 mins post-(R)-(4-fluorophenyl)(2-(2-(2-methylpyrrolidin-1-yl)ethyl)benzofuran-5-yl)methanone treatment by radio-HPLC; format: ADME, organism-based, Macaca mulatta; details: in vivo, 0.5 h
[29] = tested on: Striatum; assay: Drug uptake in rhesus monkey striatum at 3.91+/-0.46 mCi, iv administered 30 mins post-ciproxifan treatment measured at 180 mins by PET imaging; format: ADME, organism-based, Macaca mulatta; details: in vivo, 3 h; how it was run: as §1
[30] = Drug uptake in rhesus monkey frontal cortex at 3.91+/-0.46 mCi, iv administered 30 mins post-(R)-(4-fluorophenyl)(2-(2-(2-methylpyrrolidin-1-yl)ethyl)benzofuran-5-yl)methanone treatment measured up to 180 mins by PET imaging; format: ADME, organism-based, Macaca mulatta; details: in vivo
[31] = Drug uptake in rhesus monkey cerebellum at 3.91+/-0.46 mCi, iv at 180 mins by PET imaging; format: ADME, organism-based, Macaca mulatta; details: in vivo, 3 h
[32] = Drug uptake in rhesus monkey thalamus at 3.91+/-0.46 mCi, iv at 180 mins by PET imaging; format: ADME, organism-based, Macaca mulatta; details: in vivo, 3 h; how it was run: as §1
[33] = tested on: Plasma; assay: Drug metabolism in rhesus monkey plasma assessed as decrease in unchanged compound at 3.87 mCi, iv by radio-HPLC; format: ADME, organism-based, Macaca mulatta; details: in vivo
[34] = tested on: Hippocampus; assay: Drug uptake in rhesus monkey hippocampus at 3.91+/-0.46 mCi, iv administered 30 mins post-ciproxifan treatment measured at 180 mins by PET imaging; format: ADME, organism-based, Macaca mulatta; details: in vivo, 3 h; how it was run: as §1

With C[C@@H]1CCCN1CCc1cc2cc(C(=O)c3ccc([18F])cc3)ccc2o1 the Drug uptake [1] was “Not Active”, the Drug uptake [2] was “Not Active” and the Drug metabolism [3] was “Active”. For the same molecule, the Drug metabolism [4] was “Not Active”, the SUV [5] was < 1.2 and the Drug uptake [6] was “Not Active”. The Drug uptake [7] was “Not Active”, the Drug uptake [8] was “Not Active” and the Drug uptake [9] was “Not Active”. The Drug metabolism [10] was “Active”, the Drug uptake [11] was “Not Active” and the Drug uptake [12] was “Not Active”. For the same molecule, the remaining at 2.5 h [13] was 99.2%, the SUV [14] was < 1.2 and the Drug metabolism [15] was “Active”. For the same molecule, the Drug uptake [16] was “Active”, the Drug uptake [17] was “Active” and the Drug uptake [18] was “Active”. The Drug uptake [19] was “Not Active”, the fraction unbound [20] was 0.0208 and the Drug uptake [21] was “Not Active”. The fraction unbound at 0.5 h [22] was 0.014, the SUV [23] was 2.3 and the Drug uptake [24] was “Not Active”. For the same molecule, the SUV [25] was 1.98, the remaining at 2.5 h [26] was 98.4% and the Drug metabolism [27] was “Active”. For the same molecule, the Drug metabolism [28] was “Active”, the Drug uptake [29] was “Not Active” and the Drug uptake [30] was “Not Active”. For the same molecule, the Drug uptake [31] was “Not Active”, the Drug uptake [32] was “Not Active” and the Drug metabolism [33] was “Active”. For the same molecule, the Drug uptake [34] was “Not Active”.
